Data: ChEMBL document CHEMBL1147085, “Metabolism and pharmacokinetics of a novel Src kinase inhibitor TG100435 ([7-(2,6-dichloro-phenyl)-5-methyl-benzo[1,2,4]triazin-3-yl]-[4-(2-pyrrolidin-1-yl-ethoxy)-phenyl]-amine) and its active N-oxide metabolite TG100855 …” (Drug Metab Dispos, 2007)

Key:
[1] = Half life in Sprague-Dawley rat at 5 mg/kg, ip; type: ADME, organism-based; parameters: dose 5 mg/kg, route intraperitoneal; conditions: in vivo
Mus musculus [2] = test: Tmax in BALB/c mouse assessed as Tmax of ([7-(2,6-Dichloro-phenyl)-5-methyl-benzo[1,2,4]triazin-3-yl]-[4-(2-pyrrolidin-1-yl-ethoxy)-phenyl]-amine) at 25 mg/kg, po; conditions: in vivo
Mus musculus [3] = test: AUC (0 to infinity) in BALB/c mouse assessed as AUC of ([7-(2,6-Dichloro-phenyl)-5-methyl-benzo[1,2,4]triazin-3-yl]-[4-(2-pyrrolidin-1-yl-ethoxy)-phenyl]-amine) at 25 mg/kg, po; conditions: in vivo
[4] = AUC (0 to infinity) in Sprague-Dawley rat at 5 mg/kg, ip; type: ADME, organism-based; parameters: time infinity, dose 5 mg/kg, route intraperitoneal; conditions: plasma
Rattus norvegicus [5] = test: AUC (0 to last) in Sprague-Dawley rat assessed as AUC of ([7-(2,6-Dichloro-phenyl)-5-methyl-benzo[1,2,4]triazin-3-yl]-[4-(2-pyrrolidin-1-yl-ethoxy)-phenyl]-amine) at 25 mg/kg, po; conditions: in vivo
[6] = Volume of distribution in BALB/c mouse at 5 mg/kg, iv; type: ADME, organism-based; parameters: dose 5 mg/kg, route intravenous; conditions: in vivo
Mus musculus [7] = test: Drug level in BALB/c mouse plasma at 5 mg/kg, ip; type: ADME, organism-based; parameters: dose 5 mg/kg, route intraperitoneal; conditions: in vivo
Summary of the method: (§1)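 Male BALB/c mice (~25 g); fasted overnight for single p.o. dosing, not fasted for i.v. or i.p. dosing. Composite blood sampling, n=3 per time point: 5, 15, 30 min, 1, 3, 6, 24, 48 hr after i.v. dose; 0.5, 1, 3, 5, 8, 24, 30, 48 hr after p.o. or i.p. dose. Heparinized plasma, both parent and N-oxide measured by LC/MS/MS (MRM 494.2/98.1 and 510.2/98.1); non-compartmental analysis, AUC by linear trapezoidal rule.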

[8] = Half life in Sprague-Dawley rat at 5 mg/kg, iv; type: ADME, organism-based; parameters: dose 5 mg/kg, route intravenous; conditions: in vivo
[9] = Drug level in Sprague-Dawley rat plasma at 5 mg/kg, iv; type: ADME, organism-based; parameters: dose 5 mg/kg, route intravenous
Mus musculus [10] = test: Volume of distribution in BALB/c mouse at 5 mg/kg, ip; type: ADME, organism-based; parameters: dose 5 mg/kg, route intraperitoneal; conditions: in vivo; summary of the method: as §1
[11] = AUC (0 to infinity) in BALB/c mouse at 40 mg/kg, po; type: ADME, organism-based; parameters: time infinity, dose 40 mg/kg, route oral; conditions: plasma; summary of the method: as §1
[12] = AUC (0 to infinity) in BALB/c mouse at 5 mg/kg, ip; type: ADME, organism-based; parameters: time infinity, dose 5 mg/kg, route intraperitoneal; conditions: plasma; summary of the method: as §1
Mus musculus [13] = test: Bioavailability in BALB/c mouse assessed as bioavailability of ([7-(2,6-Dichloro-phenyl)-5-methyl-benzo[1,2,4]triazin-3-yl]-[4-(2-pyrrolidin-1-yl-ethoxy)-phenyl]-amine) at 25 mg/kg, po; conditions: in vivo
[14] = AUC (0 to infinity) in Sprague-Dawley rat at 5 mg/kg, iv; type: ADME, organism-based; parameters: time infinity, dose 5 mg/kg, route intravenous; conditions: plasma
[15] = AUC (0 to infinity) in BALB/c mouse at 5 mg/kg, iv; type: ADME, organism-based; parameters: time infinity, dose 5 mg/kg, route intravenous; conditions: plasma; summary of the method: as §1
[16] = Bioavailability in BALB/c mouse at 25 mg/kg, po; type: ADME, organism-based; conditions: in vivo
Rattus norvegicus [17] = test: Tmax in Sprague-Dawley rat assessed as Tmax of ([7-(2,6-Dichloro-phenyl)-5-methyl-benzo[1,2,4]triazin-3-yl]-[4-(2-pyrrolidin-1-yl-ethoxy)-phenyl]-amine) at 25 mg/kg, po; conditions: in vivo
[18] = Cmax in BALB/c mouse at 25 mg/kg, po; type: ADME, organism-based; parameters: dose 25 mg/kg, route oral; conditions: in vivo; summary of the method: as §1
Rattus norvegicus [19] = test: AUC (0 to infinity) in Sprague-Dawley rat assessed as AUC of ([7-(2,6-Dichloro-phenyl)-5-methyl-benzo[1,2,4]triazin-3-yl]-[4-(2-pyrrolidin-1-yl-ethoxy)-phenyl]-amine) at 5 mg/kg, ip; type: ADME, organism-based, Plasma; parameters: time infinity, dose 5 mg/kg, route intraperitoneal; conditions: in vivo
[20] = Half life in BALB/c mouse at 5 mg/kg, ip; type: ADME, organism-based; parameters: dose 5 mg/kg, route intraperitoneal; conditions: in vivo; summary of the method: as §1
[21] = AUC (0 to infinity) in Sprague-Dawley rat at 30 mg/kg, po; type: ADME, organism-based; parameters: time infinity, dose 30 mg/kg, route oral; conditions: plasma
Rattus norvegicus [22] = test: Volume of distribution in Sprague-Dawley rat at 5 mg/kg, ip; type: ADME, organism-based; parameters: dose 5 mg/kg, route intraperitoneal; conditions: in vivo
Rattus norvegicus [23] = test: Drug level in Sprague-Dawley rat plasma at 5 mg/kg, ip; type: ADME, organism-based; parameters: dose 5 mg/kg, route intraperitoneal; conditions: in vivo
[24] = AUC (0 to last) in Sprague-Dawley rat at 25 mg/kg, po; type: ADME, organism-based; parameters: time 0 - last, dose 25 mg/kg, route oral; conditions: plasma

Compound `Cc1cc(-c2c(Cl)cccc2Cl)cc2nnc(Nc3ccc(OCC[N+]4([O-])CCCC4)cc3)nc12` has a half-life [1] of 2.3 h, a Tmax (Mus musculus [2]) of 7 h and an AUC (Mus musculus [3]) of 1760 ng·h/mL. It also gave an AUC(0-inf) [4] of 4990 ng·h/mL, an AUC (Rattus norvegicus [5]) of 881 ng·h/mL and a Vd [6] of 1.2 L/kg. The C0 (Mus musculus [7]) was 4100 ng/mL, the half-life [8] was 1.6 h and the C0 [9] was 12200 ng/mL. The Vd (Mus musculus [10]) was 2.6 L/kg, the AUC(0-inf) [11] was 13400 ng·h/mL and the AUC(0-inf) [12] was 6520 ng·h/mL. For the same compound, the F (Mus musculus [13]) was 6.8%, the AUC(0-inf) [14] was 6050 ng·h/mL and the AUC(0-inf) [15] was 5350 ng·h/mL. The bioavailability [16] was 3.5%, the Tmax (Rattus norvegicus [17]) was 4 h and the Cmax [18] was 171 ng/mL. It also gave an AUC (Rattus norvegicus [19]) of 498 ng·h/mL, a half-life [20] of 2.8 h and an AUC(0-inf) [21] of 9310 ng·h/mL. It also gave a Vd (Rattus norvegicus [22]) of 3.3 L/kg, a C0 (Rattus norvegicus [23]) of 1080 ng/mL and an AUC(0-t) [24] of 467 ng·h/mL.
